Measurements pooled from the literature.
Compare with care: the assays were run in different laboratories.
Mode: inhibitor
PRMT3: Protein arginine N-methyltransferase 3 (PRMT3, Homo sapiens, UniProt O60678)
PDE7A: High affinity 3',5'-cyclic-AMP phosphodiesterase 7A (PDE7A, Homo sapiens, UniProt Q13946)
LDHA: L-lactate dehydrogenase A chain (LDHA, Homo sapiens, UniProt P00338)
MAOA: Amine oxidase [flavin-containing] A (MAOA, Homo sapiens, UniProt P21397)

Compound	target	assay	test system	setting	IC50
Nc1ncnc2c1ncn2[C@@H]1O[C@H](CSCCNC(=O)Nc2ccc(Cl)cc2)[C@@H](O)[C@H]1O	PRMT3	enzyme activity, fluorescence	–	–	22 µM
COc1cc(/C=C2\SC(=O)NC2=O)cc(F)c1OCCNc1nc2c(cnn2C2CCCC2)c(=O)[nH]1	PDE7A	enzyme activity	–	–	0.279 µM
CNC(=O)c1cc2c(Oc3ccc(NC(=O)C4(C(=O)Nc5ccc(F)cc5)CC4)cc3)ccnc2cc1OC	Homeodomain-interacting protein kinase 4 (HIPK4, Homo sapiens, UniProt Q8NE63)	enzyme activity, radiometric	–	–	0.003 µM
CC1(C)C(/C=C/C=C2/N(CCCc3ccccc3)c3ccc(Cl)cc3C2(C)C)=[N+](CCCc2ccccc2)c2ccc(Cl)cc21	PRMT3	enzyme activity, radiometric	–	–	1.03 µM
Nc1ncnc2c1ncn2[C@@H]1O[C@H](CSCCNC(=O)NCc2ccccc2)[C@@H](O)[C@H]1O	Protein arginine N-methyltransferase 5 (PRMT5, Homo sapiens, UniProt O14744)	enzyme activity, radiometric	–	–	< 2.4 µM
O=C(c1ccccc1)c1ccc2n1CCC2C(=O)O (stereo not shown)	Solute carrier family 22 member 6 (SLC22A6, Homo sapiens, UniProt Q4U2R8)	transporter uptake	–	–	0.653 µM
O=c1cc(-c2ccc(O)c(O)c2)oc2cc(O[C@@H]3O[C@H](CO)[C@@H](O)[C@H](O)[C@H]3O)cc(O)c12	LDHA	enzyme activity	–	pH 7.4	139 µM
O=C(/C=C/c1ccc(O)cc1)c1ccc(O)cc1O	MAOA	enzyme activity	–	–	22.7 µM
O=C(/C=C/c1ccc(O)c(O)c1)O[C@@H]1C[C@](O)(C(=O)O)C[C@@H](O)[C@H]1O	LDHA	enzyme activity	–	pH 7.4	> 500 µM
CN1CCN(c2ccc(Nc3ncc4cc(C#N)c(=O)n(C5CCCC5)c4n3)cc2)CC1	Serine/threonine-protein kinase MARK2 (MARK2, Homo sapiens, UniProt Q7KZI7)	enzyme activity	–	–	0.566 µM
CSc1ccc(/C=C2/C(C)=C(CC(=O)O)c3cc(F)ccc32)cc1	PDE7A	enzyme activity	–	–	> 100 µM
O=C(Cc1cccs1)N[C@@H]1C(=O)N2C(C(=O)[O-])=C(C[n+]3ccccc3)CS[C@H]12	Rhomboid protease AarA (Providencia stuartii, UniProt P46116)	enzyme activity, fluorescence	–	–	18 µM
CCN(CC)CCCOc1cc2cc3c(cc2c2nc(OC)c4cc(OC)c(OC)cc4c12)OCO3	Tyrosyl-DNA phosphodiesterase 1 (TDP1, Homo sapiens, UniProt Q9NUW8)	enzyme activity	–	–	5.5 to 13 µM
CC[C@@H](C(=O)Nc1ccc(C(N)=O)c(F)c1)n1cc(OC)c(-c2cc(Cl)ccc2-n2cc(C(F)(F)F)nn2)cc1=O	Coagulation factor IX (F9, Homo sapiens, UniProt P00740)	enzyme activity	–	–	2.2 µM
O=C(O)CSc1nnc(Br)n1-c1ccc(C2CC2)c2ccccc12	Broad substrate specificity ATP-binding cassette transporter ABCG2 (ABCG2, Homo sapiens, UniProt Q9UNQ0)	transporter uptake	Caco-2	2 h	> 3000 µM
Cc1cnc(-c2ccc(-c3ccc(NC(=O)Nc4c(F)cc(F)cc4F)cc3F)c3c2C(=O)NC3)[nH]1	High affinity nerve growth factor receptor (NTRK1, Homo sapiens, UniProt P04629)	enzyme activity	–	–	0.0148 µM
CCOC(F)(F)c1nnc2cnc(-c3cnc(OCC(F)(F)F)c(F)c3)cn12	Sodium channel protein type 1 subunit alpha (SCN1A, Homo sapiens, UniProt P35498)	ion current, patch clamp	–	–	0.683 µM
C#Cc1ccc(C(=O)C2=C(C)C(=O)c3ccccc3C2=O)cc1	Glutathione reductase, mitochondrial (GSR, Homo sapiens, UniProt P00390)	enzyme activity	–	pH 6.9	0.6 µM
C#CCOc1ccc(/C=C/C(=O)N2CCC(Cc3ccccc3)CC2)cc1OC	MAOA	enzyme activity, fluorescence	–	–	45.2 µM
